Results: ChEMBL document CHEMBL1153525, “Adenosine A2A receptor-antagonist/dopamine D2 receptor-agonist bivalent ligands as pharmacological tools to detect A2A-D2 receptor heteromers” (J Med Chem, 2009)
Activity calls are given as the source filed them. No cut-off for these calls is given here.

What was measured:
[1] = Displacement of [3H]ZM241385 from A2aR dimer in lamb striatum membrane assessed as high affinity macroscopic equilibrium dissociation constant by scintillation counting; type: cell membranes, Ovis aries
Procedure, shortened: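 Lamb striatal membranes (0.3-0.5 mg protein/mL) were incubated 2 h at 25 °C in 50 mM Tris-HCl pH 7.4 with 10 mM MgCl2 and 2 U/mL ADA. Radioligand was 2.1 nM [3H]ZM241385 (A2AR) or 0.9 nM [3H]YM09151-2 (D2R), against 11 competitor concentrations from 0.1 nM to 50 μM in triplicate. Nonspecific binding used 50 μM unlabeled radioligand. After GF/C filtration, counts were fitted to a two-state dimer model for KDB1 and KDB2; three experiments.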

[2] = target: Adenosine A2A receptor (Homo sapiens) (UniProt P29274); test: Displacement of [3H]ZM241385 from human A2aR/D2R (long isoform) heteromer expressed in mouse Ltk cells by scintillation counting; type: cell-based
Adenosine A2A receptor (Homo sapiens), sequence (P29274 whole entry, canonical isoform): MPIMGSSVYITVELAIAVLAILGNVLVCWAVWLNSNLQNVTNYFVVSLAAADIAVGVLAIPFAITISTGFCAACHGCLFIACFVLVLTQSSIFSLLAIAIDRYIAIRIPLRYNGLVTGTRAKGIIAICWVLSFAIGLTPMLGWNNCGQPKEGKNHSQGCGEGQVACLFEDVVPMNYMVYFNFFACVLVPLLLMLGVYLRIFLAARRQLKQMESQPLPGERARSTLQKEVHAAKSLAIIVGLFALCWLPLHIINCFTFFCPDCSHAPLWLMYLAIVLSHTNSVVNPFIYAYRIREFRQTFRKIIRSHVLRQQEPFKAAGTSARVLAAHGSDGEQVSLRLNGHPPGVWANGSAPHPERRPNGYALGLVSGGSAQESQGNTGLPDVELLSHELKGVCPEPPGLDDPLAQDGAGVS
Procedure, shortened: (§1)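 Mouse Ltk fibroblasts were transiently transfected with human A2AR, human D2R (long isoform) or both, and membranes were prepared 48 h later. Membranes were incubated 2 h at 25 °C in 50 mM Tris-HCl pH 7.4 with 10 mM MgCl2 and 2 U/mL ADA, plus 2.1 nM [3H]ZM241385 or 1.9 nM [3H]YM09151-2 and 1 μM test compound. Bound ligand was counted after filtration and expressed as % of specific binding without displacer; three independent experiments.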

[3] = system: Dopamine D2 receptor (Homo sapiens); test: Displacement of [3H]YM09151-2 from human A2aR/D2R (long isoform) heteromer expressed in mouse Ltk cells by scintillation counting
[4] = target: Adenosine A2A receptor (Homo sapiens) (UniProt P29274); test: Displacement of [3H]ZM241385 from human A2aR/D2R (long isoform) coexpressed in mouse Ltk cells by scintillation counting; type: cell-based; procedure, shortened: as §1

| SMILES | Ki [1] | Activity [2] | Activity [3] | Activity [4] |
| --- | --- | --- | --- | --- |
| CCCn1c(=O)c2[nH]c(-c3ccc(OCC(=O)NCCCCC(N)C(=O)NCCCCC(NC(C)=O)C(=O)NC(CCCCNC(C)=O)C(N)=O)cc3)nc2n(CCC)c1=O (configuration not stated) | 160 nM | 58% | – | – |
| CCCN(CCc1ccc(NC(=O)CCC(N)C(=O)NCCCCC(NC(=O)CCC(=O)NCCOCCOCCNC(=O)CCC(=O)NCCOCCOCCNC(=O)CCC(=O)NCCOCCOCCNC(=O)CCC(=O)NCCOCCOCCNC(=O)CCC(=O)NCCOCCOCCNC(=O)C(CCCCNC(=O)C(N)CCCCNC(=O)COc2ccc(-c3nc4c([nH]3)c(=O)n(CCC)c(=O)n4CCC)cc2)NC(C)=O)C(N)=O)cc1)C1CCc2c(O)cccc2C1 (configuration not stated) | – | Active | Active | Active |
| CCCN(CCc1ccc(NC(=O)CCC(N)C(=O)NCCCCC(NC(=O)CCC(=O)NCCOCCOCCNC(=O)CCC(=O)NCCOCCOCCNC(=O)CCC(=O)NCCOCCOCCNC(=O)CCC(=O)NCCOCCOCCNC(=O)C(CCCCNC(=O)C(N)CCCCNC(=O)COc2ccc(-c3nc4c([nH]3)c(=O)n(CCC)c(=O)n4CCC)cc2)NC(C)=O)C(N)=O)cc1)C1CCc2c(O)cccc2C1 (configuration not stated) | – | Active | Active | Active |
| CCCN(CCc1ccc(NC(=O)CCC(N)C(=O)NCCCCC(NC(=O)CCC(=O)NCCOCCOCCNC(=O)CCC(=O)NCCOCCOCCNC(=O)CCC(=O)NCCOCCOCCNC(=O)CCC(=O)NCCOCCOCCNC(=O)CCC(=O)NCCOCCOCCNC(=O)CCC(=O)NCCOCCOCCNC(=O)CCC(=O)NCCOCCOCCNC(=O)C(CCCCNC(C)=O)NC(C)=O)C(N)=O)cc1)C1CCc2c(O)cccc2C1 (configuration not stated) | – | – | Active | – |
| CCCN(CCc1ccc(NC(=O)CCC(N)C(=O)NCCCCC(NC(=O)CCC(=O)NCCOCCOCCNC(=O)CCC(=O)NCCOCCOCCNC(=O)CCC(=O)NCCOCCOCCNC(=O)CCC(=O)NCCOCCOCCNC(=O)C(CCCCNC(C)=O)NC(C)=O)C(N)=O)cc1)C1CCc2c(O)cccc2C1 (configuration not stated) | – | – | Active | – |
| CCCN(CCc1ccc(NC(=O)CCC(N)C(=O)NCCCCC(NC(=O)CCC(=O)NCCOCCOCCNC(=O)CCC(=O)NCCOCCOCCNC(=O)CCC(=O)NCCOCCOCCNC(=O)CCC(=O)NCCOCCOCCNC(=O)CCC(=O)NCCOCCOCCNC(=O)CCC(=O)NCCOCCOCCNC(=O)C(CCCCNC(C)=O)NC(C)=O)C(N)=O)cc1)C1CCc2c(O)cccc2C1 (configuration not stated) | – | – | Active | – |

Next, values leading:

| Ki [1] | Activity [2] | Activity [3] | Activity [4] | SMILES |
| --- | --- | --- | --- | --- |
| – | Active | Active | Active | CCCN(CCc1ccc(NC(=O)CCC(N)C(=O)NCCCCC(NC(=O)CCC(=O)NCCOCCOCCNC(=O)CCC(=O)NCCOCCOCCNC(=O)CCC(=O)NCCOCCOCCNC(=O)CCC(=O)NCCOCCOCCNC(=O)CCC(=O)NCCOCCOCCNC(=O)CCC(=O)NCCOCCOCCNC(=O)C(CCCCNC(=O)C(N)CCCCNC(=O)COc2ccc(-c3nc4c([nH]3)c(=O)n(CCC)c(=O)n4CCC)cc2)NC(C)=O)C(N)=O)cc1)C1CCc2c(O)cccc2C1 (configuration not stated) |
| – | 17% | – | – | CCCn1c(=O)c2[nH]c(-c3ccc(OCC(=O)NCCCCC(N)C(=O)NCCCCC(NC(C)=O)C(=O)NCCOCCOCCNC(=O)CCC(=O)NCCOCCOCCNC(=O)CCC(=O)NCCOCCOCCNC(=O)CCC(=O)NCCOCCOCCNC(=O)CCC(=O)NCCOCCOCCNC(=O)CCC(=O)NCCOCCOCCNC(=O)CCC(=O)NCCOCCOCCNC(=O)CCC(=O)NC(CCCCNC(C)=O)C(N)=O)cc3)nc2n(CCC)c1=O (configuration not stated) |
| – | – | Active | – | CCCN(CCc1ccc(NC(=O)CCC(N)C(=O)NCCCCC(NC(=O)CCC(=O)NCCOCCOCCNC(=O)CCC(=O)NCCOCCOCCNC(=O)CCC(=O)NCCOCCOCCNC(=O)CCC(=O)NCCOCCOCCNC(=O)CCC(=O)NCCOCCOCCNC(=O)C(CCCCNC(C)=O)NC(C)=O)C(N)=O)cc1)C1CCc2c(O)cccc2C1 (configuration not stated) |
| 268 nM | – | – | – | CCCn1c(=O)c2[nH]c(-c3ccc(OCC(=O)NCCCCC(N)C(=O)NCCCCC(NC(C)=O)C(=O)NCCOCCOCCNC(=O)CCC(=O)NCCOCCOCCNC(=O)CCC(=O)NC(CCCCNC(C)=O)C(N)=O)cc3)nc2n(CCC)c1=O (configuration not stated) |
